In ChEMBL document CHEMBL2331445, “Chemical, biochemical and microbiological properties of a brominated nitrovinylfuran with broad-spectrum antibacterial activity” (Bioorg Med Chem, 2013):
Values after ≈ are worked out from the molar mass of the structure shown. Active and inactive are the calls of the source. No cut-off for these calls is given here.

Experiments:
[1] = tested on: Escherichia coli; details: at 10 µM
[2] = biological target: UDP-N-acetylglucosamine 1-carboxyvinyltransferase (Escherichia coli K-12, UniProt P0A749, C115D); test: Inhibition of Escherichia coli MurA C115D mutant expressed in Escherichia coli BL21(lambdaDE3) using UNAG and PEP as substrate incubated for 10 mins prior to PEP addition measured after 60 mins by spectrophotometric analysis
UDP-N-acetylglucosamine 1-carboxyvinyltransferase (Escherichia coli K-12, UniProt P0A749, C115D), sequence (P0A749 whole entry C115D): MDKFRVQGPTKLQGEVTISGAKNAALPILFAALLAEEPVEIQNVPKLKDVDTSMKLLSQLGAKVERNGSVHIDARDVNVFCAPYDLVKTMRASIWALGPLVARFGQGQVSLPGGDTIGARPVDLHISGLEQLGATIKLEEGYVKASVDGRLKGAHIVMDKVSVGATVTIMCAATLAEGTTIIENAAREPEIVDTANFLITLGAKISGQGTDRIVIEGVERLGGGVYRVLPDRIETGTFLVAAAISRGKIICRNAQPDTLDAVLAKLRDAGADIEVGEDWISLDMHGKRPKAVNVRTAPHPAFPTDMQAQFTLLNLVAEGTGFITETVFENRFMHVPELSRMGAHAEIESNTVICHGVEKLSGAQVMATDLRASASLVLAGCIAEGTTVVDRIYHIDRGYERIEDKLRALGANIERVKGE

[3] = Inhibition of Pseudomonas aeruginosa MurA expressed in Escherichia coli BL21(lambdaDE3) using UNAG and PEP as substrate incubated for 10 mins prior to PEP addition measured after 60 mins by spectrophotometric analysis
[4] = tested on: MeWo; test: Cytotoxicity against human MeWo cells after 72 hrs by crystal violet staining method; assay type: ADME, cell-based
[5] = tested on: Dengue virus; details: at 50 µM
[6] = tested on: CAPAN-1; test: Cytotoxicity against human Capan1 cells after 72 hrs by crystal violet staining method; assay type: ADME, cell-based; details: CAPAN-1, 72 h
[7] = tested on: Calu-6; test: Cytotoxicity against human Calu6 cells after 72 hrs by crystal violet staining method; assay type: ADME, cell-based; details: Calu-6, 72 h
[8] = tested on: Escherichia coli; test: microbe, parasite or virus in culture; assay type: functional; details: ATCC 25922
[9] = Inhibition of Staphylococcus aureus MurA2 expressed in Escherichia coli BL21(lambdaDE3) using UNAG and PEP as substrate incubated for 10 mins prior to PEP addition measured after 60 mins by spectrophotometric analysis
[10] = Cytotoxicity against human SW707 cells after 72 hrs by crystal violet staining method; assay type: ADME, cell-based; details: SW707, 72 h
[11] = tested on: Staphylococcus aureus; test: microbe, parasite or virus in culture; assay type: functional; details: ATCC 25923
[12] = tested on: Ca-Ski; test: Cytotoxicity against human CaSki cells after 72 hrs by crystal violet staining method; assay type: ADME, cell-based
[13] = tested on: HaCaT; test: Cytotoxicity against human HaCaT cells after 72 hrs by crystal violet staining method; assay type: ADME, cell-based
[14] = tested on: A-431; test: Cytotoxicity against human A431 cells after 72 hrs by crystal violet staining method; assay type: ADME, cell-based; details: A-431, 72 h
[15] = Induction of GSH-adduct formation in citrate buffer at100 uM by RP-LC/MS analysis; details: 100 µM
[16] = tested on: Staphylococcus aureus; test: microbe, parasite or virus in culture; assay type: functional; details: NCTC 10442
[17] = biological target: Methionine aminopeptidase 2 (Homo sapiens) (UniProt P50579); details: at 10 µM
Methionine aminopeptidase 2 (Homo sapiens), sequence (P50579 2-478 limits assumed): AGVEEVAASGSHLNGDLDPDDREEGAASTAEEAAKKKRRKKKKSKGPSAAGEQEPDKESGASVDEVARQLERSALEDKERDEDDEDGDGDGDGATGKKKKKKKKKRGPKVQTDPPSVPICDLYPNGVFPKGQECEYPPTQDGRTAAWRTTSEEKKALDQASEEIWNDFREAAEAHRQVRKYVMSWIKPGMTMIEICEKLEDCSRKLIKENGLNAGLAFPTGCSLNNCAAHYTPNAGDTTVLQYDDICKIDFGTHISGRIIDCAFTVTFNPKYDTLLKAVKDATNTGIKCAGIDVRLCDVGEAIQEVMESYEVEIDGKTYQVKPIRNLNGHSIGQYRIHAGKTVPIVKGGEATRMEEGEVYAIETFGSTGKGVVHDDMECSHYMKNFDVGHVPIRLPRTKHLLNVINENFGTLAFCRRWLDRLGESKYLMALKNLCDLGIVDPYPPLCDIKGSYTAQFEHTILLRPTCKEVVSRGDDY

[18] = biological target: T1, UDP-N-acetylglucosamine 1-carboxyvinyltransferase (Escherichia coli K-12, UniProt P0A749); test: Inhibition of Escherichia coli MurA expressed in Escherichia coli BL21(lambdaDE3) using UNAG and PEP as substrate incubated for 10 mins prior to PEP addition measured after 60 mins by spectrophotometric analysis
T1 sequence (P0A749 whole entry): as the sequence (P0A749 whole entry C115D) above, with D115C counted along it

[19] = biological target: Prothrombin (Homo sapiens) (UniProt P00734); details: at 25 µM
[20] = Induction of GSSG formation in citrate buffer at 100 uM by RP-LC/MS analysis
[21] = tested on: Pseudomonas aeruginosa; test: microbe, parasite or virus in culture; assay type: functional; details: ATCC 27853
[22] = Cytotoxicity against human Flow 2002 cells after 72 hrs by crystal violet staining method; assay type: ADME, cell-based; details: Flow 2002, 72 h
[23] = biological target: Methionine aminopeptidase 1 (Homo sapiens) (UniProt P53582); details: at 10 µM
[24] = Drug degradation assessed as 5-bromofuran-2-carbaldehyde formation at 100 uM by HPLC-UV analysis in absence of MurA; assay type: physicochemical
Method in brief: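 Test compound (100 µM) was held under standard MurA assay buffer conditions without enzyme, then stopped at several time points. HPLC-UV used a C18 column, 37 °C, and a 0.1% TFA water/acetonitrile gradient. Aldehyde formation was followed at 290 nm.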

[25] = Half life of the compound in Muller-Hinton medium at 100 uM at pH 5.8; assay type: physicochemical
Method in brief: (§1)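 Compound (100 µM) was dissolved in Müller-Hinton medium (pH 7.2, or adjusted to pH 5.8) and aliquots were injected onto HPLC at different time points. Parent disappearance was read at 390 nm. Half-life came from a first-order plot of log peak area versus time, t1/2 = ln2/kobs.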

[26] = Cytotoxicity against human lymphoblastoid cells assessed as cell vaibility at 3.4 uM; assay type: cell-based; details: read-out: Activity
[27] = Half life of the compound in tris buffer at pH 7.8
[28] = Drug degradation in Muller-Hinton medium assessed as disappearance of parent compound at 100 uM at pH 7.2 by HPLC-UV analysis; assay type: physicochemical; details: buffer, pH 7.2, 100 µM; TDE = time-dependent effect
Method in brief: as §1

[29] = Half life of the compound in citrate buffer at pH 6
[30] = biological target: UDP-N-acetylglucosamine 1-carboxyvinyltransferase (Escherichia coli K-12) (UniProt P0A749); test: Irreversible inhibition of Escherichia coli MurA expressed in Escherichia coli BL21(lambdaDE3) using UNAG and PEP as substrate at 1.25 uM incubated up to 80 min prior to PEP addition measured after 60 mins by spectrophotometric analysis; details: TDE = time-dependent effect
UDP-N-acetylglucosamine 1-carboxyvinyltransferase (Escherichia coli K-12), sequence (P0A749 whole entry): as the sequence (P0A749 whole entry C115D) above, with D115C counted along it
Method in brief: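 Phosphate-release MurA assay: 12 nM E. coli MurA, 250 µM UNAG, 125 µM PEP, 25 mM Tris pH 7.8, 0.1% BSA, 37 °C. The pre-incubation period of inhibitor with enzyme was varied before PEP addition. Reaction ran 60 min, was stopped with malachite green reagent, and read at 620 nm.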

[31] = biological target: UDP-N-acetylglucosamine 1-carboxyvinyltransferase (Escherichia coli K-12) (UniProt P0A749); test: Inhibition of Escherichia coli MurA expressed in Escherichia coli BL21(lambdaDE3) using UNAG and PEP as substrate at 5 uM incubated for 10 mins […] measured after 60 mins by spectrophotometric analysis
Method in brief: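 MurA (12 nM) was pre-incubated with UNAG and inhibitor for 10 min at 37 °C, and the reaction was started with PEP. Final conditions: UNAG 250 µM, PEP 125 µM, 25 mM Tris pH 7.8, 0.1% BSA, 1% DMSO. After 60 min at 37 °C, malachite green/molybdate reagent was added and phosphate was read at 620 nm after 10 min. Run in triplicate.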

[32] = biological target: UDP-N-acetylglucosamine 1-carboxyvinyltransferase (Escherichia coli K-12) (UniProt P0A749); test: Inhibition of Escherichia coli MurA expressed in Escherichia coli BL21(lambdaDE3) using UNAG and PEP as substrate at 50 to 500 uM incubated for 30 mins by 2,2'-dithiopyridine based spectrophotometric analysis
Method in brief: (§2)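 MurA (wild-type or C115D) was incubated with test compound at an equimolar ratio or 10-fold excess in 50 mM Tris pH 7.8 at room temperature for 30 min. 2,2'-Dithiodipyridine was then added in 0.5 M citrate pH 4 with 6 M urea for 30 min and quenched with 4% TFA. 2-Thiopyridone was measured by HPLC at 342 nm against a compound-free control.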

[33] = tested on: UDP-N-acetylglucosamine 1-carboxyvinyltransferase (Escherichia coli K-12), P0A749 [C115D]; test: Inhibition of Escherichia coli MurA C115D mutant expressed in Escherichia coli BL21(lambdaDE3) using UNAG and PEP as substrate at 50 to 500 uM incubated for 30 mins by 2,2'-dithiopyridine based spectrophotometric analysis
UDP-N-acetylglucosamine 1-carboxyvinyltransferase (Escherichia coli K-12), P0A749 [C115D], sequence (P0A749 whole entry C115D): as the sequence (P0A749 whole entry C115D) above
Method in brief: as §2

[34] = Half life of the compound in Muller-Hinton medium at 100 uM at pH 7.2; assay type: physicochemical
Method in brief: as §1

[35] = Prodrug activation in citrate buffer assessed as debromination at 100 uM at pH 6 in presence of GSH; assay type: physicochemical; details: pH 6, 100 µM
Method in brief: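 Inhibitor and glutathione, each at 100 µM final, in 50 mM sodium citrate pH 6.0. Aliquots were withdrawn every 30 s for 3 min and at 4 and 5 min, quenched, and analysed by reversed-phase HPLC-UV.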

[36] = biological target: T1, UDP-N-acetylglucosamine 1-carboxyvinyltransferase; test: Induction of Escherichia coli MurA-mediated 2-bromo-5-(2-nitrovinyl)furan formation assessed as enzyme-(R)-methyl 3-mercapto-2-(6-methoxy-2-oxo-2H-chromene-3-carboxamido)propanoate adduct level at 200 to 300 uM after 1 hr by SDS-PAGE analysis
Method in brief: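 E. coli MurA was incubated with the fluorescent coumarin cysteine thiol, with or without test compound. After 1 h, aliquots were quenched in non-reducing Laemmli buffer (one sample in reducing buffer), heated to 95 °C for 3 min and run on 12% SDS-PAGE. Protein-bound fluorophore was imaged at 365 nm excitation.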

[37] = Cytotoxicity against human lymphoblastoid cells assessed as cell vaibility at 46 uM; assay type: cell-based; details: read-out: Activity

SMILES	inhibition [1]	IC50 [4]	inhibition [5]	IC50 [6]	IC50 [7]	MIC [8]	IC50 [10]	MIC [11]	IC50 [12]	IC50 [13]	IC50 [14]	Activity [15]	MIC [16]	inhibition [17]	inhibition [19]	Activity [20]	MIC [21]	IC50 [22]	inhibition [23]	IC50 ([2]; read-out: IC50)	further results
O=Cc1ccc(Br)o1	inactive	≥ 100 µM	inactive	≥ 100 µM	≥ 100 µM	> 32 µg/mL	≥ 100 µM	> 32 µg/mL	≥ 100 µM	≥ 100 µM	≥ 100 µM	Active	> 32 µg/mL	inactive	inactive	Active	> 32 µg/mL	≥ 100 µM	inactive		IC50 [2]: Not Active; IC50 [3]: Not Active; IC50 [9]: Not Active; IC50 [18]: Not Active
O=[N+]([O-])/C(Br)=C/c1ccc(Br)o1	85%	43 µM	12%	36 µM	10 µM	4 µg/mL (≈ 13.5 µM)	47 µM	4 µg/mL (≈ 13.5 µM)	50 µM	33 µM	24 µM	Not Active	4 µg/mL (≈ 13.5 µM)	13%	8%	Not Active	2 µg/mL (≈ 6.74 µM)	9 µM	inactive	18.7 µM	Stability [24]: Unstable; half-life at 100 µM [25]: 1 h; viability at 3.4 µM [26]: > 70%; half-life [27]: 0.5 h; IC50 ([3]; read-out: IC50): 2.8 µM; Drug degradation [28]: tde; half-life [29]: 6 h; inhibition [30]: tde; inhibition [31]: Active; inhibition [32]: Active; IC50 ([9]; read-out: IC50): 3.9 µM; inhibition [33]: Active; half-life at 100 µM [34]: 8 min; IC50 ([18]; read-out: IC50): 2.8 µM; Drug metabolism [35]: Active; Drug metabolism [36]: Active
O=[N+]([O-])/C=C/c1ccc(Br)o1	30%	21 µM	26%	19 µM	5 µM	2 µg/mL (≈ 9.17 µM)	22 µM	2 µg/mL (≈ 9.17 µM)	18 µM	15 µM	12 µM	Not Active	2 µg/mL (≈ 9.17 µM)	7%	19%	Active	4 µg/mL (≈ 18.3 µM)	6 µM	inactive	23.8 µM	half-life [27]: 58 h; IC50 ([3]; read-out: IC50): 20.3 µM; half-life [29]: 116 h; IC50 ([9]; read-out: IC50): 20.7 µM; IC50 ([18]; read-out: IC50): 27.3 µM; viability at 46 µM [37]: > 70%
